Laboratory results reported in ChEMBL document CHEMBL5108077, “Discovery of N-β-l-Fucosyl Amides as High-Affinity Ligands for the Pseudomonas aeruginosa Lectin LecB” (J Med Chem, 2022).

How the values were obtained:
[1] = system: Pseudomonas aeruginosa; experiment: Binding affinity to Pseudomonas aeruginosa PA-IIL assessed as change in enthalpy by isothermal titration calorimetry
In short: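 Recombinant PAO1 LecB expressed in E. coli BL21(DE3), in TBS/Ca²⁺ pH 7.4. Ligand (500–1500 μM) titrated into 100 μM LecB at 25 °C with stirring: 19–39 injections, 240 s apart. First injection discarded. One-site binding model fit. Means from three independent titrations.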

[2] = system: Pseudomonas aeruginosa; experiment: Binding affinity to Pseudomonas aeruginosa PA-IIL assessed as change in entropy by isothermal titration calorimetry

- deltaH [1]: -7.46 kcal/mol
- TdeltaS [2]: 0.0717 kcal/mol
Compound: C[C@@H]1O[C@H](O)[C@@H](O)[C@H](O)[C@@H]1O
